Measurements published in ChEMBL document CHEMBL2440109, “Synthesis and antimycobacterial activity of isoniazid derivatives from renewable fatty acids” (2013).
Converted amounts (≈) assume the structure as drawn.

Key:
Format in all cases: functional
[1] = test system: Mycobacterium tuberculosis; assay: Antimycobacterial activity against rifampicin-resistant Mycobacterium tuberculosis ATCC 35338 harboring rpoB His-526-Tir gene mutant after 7 days by REMA assay
Method in brief: (§1)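 MIC by resazurin microtiter assay. Bacteria suspended in sterile water with glass beads, vortexed, turbidity set to McFarland tube 1 (3.2 × 10^6 CFU/mL), then diluted 1:20 in Middlebrook 7H9. Compounds in DMSO, two-fold serial dilutions (100.0-3.2 µg/mL) in 7H9 with 10% OADC. Incubated 37 °C for 7 days, resazurin added, further 2 days at 37 °C. MIC read from colour change.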

[2] = test system: Mycobacterium tuberculosis; assay: Antimycobacterial activity against isoniazid-resistant Mycobacterium tuberculosis ATCC 35822 harboring katG mutant after 7 days by REMA assay; method in brief: as §1
[3] = test system: Mycobacterium tuberculosis; assay: Antimycobacterial activity against isoniazid-resistant Mycobacterium tuberculosis 1896HF harboring inhA mutant after 7 days by REMA assay
Method in brief: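 MIC by resazurin microtiter assay. Bacteria suspended in sterile water with glass beads, vortexed, turbidity set to McFarland tube 1 (3.2 × 10^6 CFU/mL), then diluted 1:20 in Middlebrook 7H9. Incubated 37 °C for 7 days, resazurin added, further 2 days at 37 °C. MIC read from colour change.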

SMILES	MIC [1]	MIC [2]	MIC [3]
CCCCCC[C@@H](O)C/C=C\CCCCCCCC(=O)NNC(=O)c1ccncc1	0.015 µg/mL (≈ 0.0359 µM)	25 µg/mL (≈ 59.9 µM)	12.5 µg/mL (≈ 29.9 µM)
CCCCC/C=C\C/C=C\CCCCCCCC(=O)NNC(=O)c1ccncc1	0.03 µg/mL (≈ 0.0751 µM)	2 µg/mL (≈ 5.01 µM)	12.5 µg/mL (≈ 31.3 µM)
CCCCCCCC/C=C\CCCCCCCC(=O)NN [OLEOHYDRAZIDE]	50 µg/mL (≈ 169 µM)	50 µg/mL (≈ 169 µM)	>100 µg/mL
CCCCCCCCCCCCCCCCCC(=O)NNC(=O)c1ccncc1	0.003 µg/mL (≈ 0.00743 µM)	0.25 µg/mL (≈ 0.619 µM)	3.12 µg/mL (≈ 7.73 µM)
CO[C@H]1/C=C/O[C@@]2(C)Oc3c(C)c(O)c4c(O)c(c(/C=N/N5CCN(C)CC5)c(O)c4c3C2=O)NC(=O)/C(C)=C\C=C\[C@H](C)[C@H](O)[C@@H](C)[C@@H](O)[C@@H](C)[C@H](OC(C)=O)[C@@H]1C [RIFAMPIN]	>2 µg/mL	0.03 µg/mL (≈ 0.0365 µM)	
CCCCCCCC/C=C\CCCCCCCC(=O)O [OLEIC ACID]	>100 µg/mL	>100 µg/mL	>100 µg/mL
CCCCCCCC/C=C/CCCCCCCC(=O)NNC(=O)c1ccncc1	0.0019 µg/mL (≈ 0.00473 µM)	>50 µg/mL	6.25 µg/mL (≈ 15.6 µM)
CCCCCCCCCCCCCCCC(=O)NNC(=O)c1ccncc1	0.003 µg/mL (≈ 0.00799 µM)	0.125 µg/mL (≈ 0.333 µM)	0.78 µg/mL (≈ 2.08 µM)
CCCCCCCC/C=C\CCCCCCCC(=O)NNC(=O)c1ccncc1	0.003 µg/mL (≈ 0.00747 µM)	0.25 µg/mL (≈ 0.623 µM)	1.56 µg/mL (≈ 3.88 µM)
CC/C=C\C/C=C\C/C=C\CCCCCCCC(=O)NNC(=O)c1ccncc1	0.03 µg/mL (≈ 0.0755 µM)	25 µg/mL (≈ 62.9 µM)	12.5 µg/mL (≈ 31.4 µM)
NNC(=O)c1ccncc1 [ISONIAZID]	0.015 µg/mL (≈ 0.109 µM)	2 µg/mL (≈ 14.6 µM)	2 µg/mL (≈ 14.6 µM)
